What was measured:
[1] = Growth inhibition of mouse Hepa-1c1c7 cells; assay type: functional, cell-based
[2] = Chemoprevention index, ratio of IC50 for mouse Hepa-1c1c7 cells to drug level required to double quinone reductase activity in mouse Hepa-1c1c7 cells; assay type: functional
[3] = Inhibition of 7,12-dimethylbenz[a]anthracene-induced […] lesions in mouse mammary organ culture model at 10 ug/ml; assay type: functional; details: Mammary gland
In short: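 Mouse mammary glands in organ culture with 7,12-dimethylbenz[a]anthracene-induced preneoplastic lesions. Samples were tested at 10 µg/mL, with sulforaphane at 1 µg/mL as positive control. The read-out was percent inhibition of lesion formation.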

tissue or blood = details: Mus musculus, Mammary gland, read-out: INH

Row | SMILES | IC50 [1] [µM] | Ratio [2] | inhibition at 10 µg/mL [3] [%] | inhibition at 1 µg/mL (tissue or blood) [%]
1 | COc1cc(/C=C2\Oc3cc(O)ccc3C2=O)ccc1O | 34.6 | 5.4 | 48.2 | 
2 | COc1cc(C2Oc3c(OC)cc(/C=C/C=O)cc3C2CO)ccc1O (racemic) | 48.5 | 3.2 |  | 
3 | O=C(/C=C/c1ccc(O)cc1)c1ccc(O)cc1O [ISOLIQUIRITIGENIN] | 27.3 | 7.2 | 76 | 
4 | C[S+]([O-])CCCCN=C=S (centres undefined) [SULFORAPHANE] | 27.3 | 7.2 |  | 83.7
5 | O=C1/C(=C/c2ccc(O)c(O)c2)Oc2cc(O)ccc21 [SULFURETIN] | 78.5 | 3.8 | 58.5 | 

— ChEMBL document CHEMBL1159376, “Potential cancer chemopreventive constituents of the seeds of Dipteryx odorata (tonka bean)” (J Nat Prod, 2003)
